Experimental data taken from ChEMBL document CHEMBL4270634, “Benzothiazole carbamates and amides as antiproliferative species” (Eur J Med Chem, 2018).
Active and inactive are the calls of the source. No cut-off for these calls is given here.

Experiments:
[1] = tested on: NTERA-2-cl-D1; assay: Induction of apoptosis in human NT2/D1 cells assessed as late apoptotic cells at 1 uM after 24 hrs by Annexin V-FITC/PI staining based flow cytometry; type: functional
Summary of the method: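 NT2/D1 cells exposed to 1 µM for 24 h and 48 h. Floating and adherent cells were harvested separately, and each was analysed by Annexin V-FITC/PI flow cytometry for early and late apoptotic fractions.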

[2] = tested on: MCF7; assay: Induction of apoptosis in human MCF7 cells assessed as necrotic cells at 25 uM after 24 hrs by Annexin V-FITC/PI staining based flow cytometry (reference value: 2.62%); type: functional
[3] = tested on: MCF7; assay: Induction of apoptosis in human MCF7 cells assessed as late apoptotic cells at 25 uM after 24 hrs by Annexin V-FITC/PI staining based flow cytometry (reference value: 2.78%); type: functional
[4] = tested on: MCF7; assay: Induction of apoptosis in human MCF7 cells assessed as decrease in p73 protein expression level at IC50 measured after 24 to 48 hrs by flow cytometric analysis; type: functional, cell-based
[5] = tested on: MCF7; assay: Cell cycle arrest in human MCF7 cells at 25 uM by propidium iodide staining based flow cytometry; type: functional; settings: TDE = time-dependent effect
[6] = tested on: MCF7; assay: Induction of apoptosis in human MCF7 cells assessed as necrotic cells at 25 uM after 48 hrs by Annexin V-FITC/PI staining based flow cytometry (reference value: 0.82%); type: functional
[7] = tested on: MCF7; assay: Effect on cyclin B1 levels in human MCF7 cells at 25 uM after 24 hrs by propidium iodide staining based flow cytometry (reference value: 26.6%); type: functional
Summary of the method: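 MCF-7 cells treated 24 h at 25 µM or 30 µM; intracellular cyclin B1 level measured by flow cytometry.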

[8] = tested on: MCF7; assay: Cell cycle arrest in human MCF7 cells assessed as accumulation at G2/M phase at 25 uM after 48 hrs by propidium iodide staining based flow cytometry (reference value: 28.03%); type: functional
[9] = tested on: NTERA-2-cl-D1; assay: Induction of cell detachment in human NT2/D1 cells assessed as floating cells at 1 uM after 24 hrs by trypan blue exclusion assay relative to total cell number; type: functional
[10] = tested on: MCF7; assay: Induction of mitochondrial membrane potential loss in human MCF7 cells at IC50 measured after 24 hrs by Rh123 dye-based flow cytometric analysis; type: functional, cell-based
Summary of the method: (§1)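 Mitochondrial membrane potential was assessed by Rh123 incorporation with flow cytometry and compared with untreated cells.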

[11] = tested on: MCF7; assay: Cell cycle arrest in human MCF7 cells assessed as accumulation at G0/G1 phase at 25 uM after 48 hrs by propidium iodide staining based flow cytometry (reference value: 48.80%); type: functional
[12] = tested on: NTERA-2-cl-D1; assay: Cell cycle arrest in human NT2/D1 cells assessed as accumulation at G2/M phase at 1 uM after 24 hrs by propidium iodide staining based flow cytometry (reference value: 27.95%); type: functional
[13] = tested on: Mus musculus; assay: Acute toxicity in athymic nude mouse at 50 to 200 mg/kg ip administered as single dose measured after 14 days; type: organism-based; settings: in vivo, 336 h
Summary of the method: (§2)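 Single i.p. injection into nontumored female athymic nude mice as an NCI maximum-tolerated-dose acute toxicity assay.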

[14] = tested on: MCF7; assay: Induction of apoptosis in human MCF7 cells assessed as early apoptotic cells at 25 uM after 24 hrs by Annexin V-FITC/PI staining based flow cytometry (reference value: 1.30%); type: functional
Summary of the method: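 MCF-7 cells were treated for 24 h at a single concentration (25 µM or 30 µM, depending on compound). Apoptosis was assessed by bivariate Annexin V-FITC/PI flow cytometry, distinguishing early apoptotic from late apoptotic/necrotic cells, against untreated control.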

[15] = tested on: MCF7; assay: Cell cycle arrest in human MCF7 cells assessed as accumulation at sub-G1 phase at 25 uM after 24 hrs by propidium iodide staining based flow cytometry (reference value: 0.65%); type: functional
[16] = tested on: MCF7; assay: Induction of apoptosis in human MCF7 cells assessed as increase in Bax protein expression level at IC50 measured after 24 to 48 hrs by flow cytometric analysis; type: functional, cell-based
[17] = tested on: MCF7; assay: Induction of apoptosis in human MCF7 cells assessed as late apoptotic cells at 25 uM after 48 hrs by Annexin V-FITC/PI staining based flow cytometry (reference value: 2.95%); type: functional
[18] = tested on: NTERA-2-cl-D1; assay: Inhibition of colony growth of human NT2/D1 cells at IC50 measured after 7 days by crystal violet staining based inverted microscopy relative to control; type: functional
[19] = tested on: MCF7; assay: Decrease in ROS production in human MCF7 cells at IC50 measured after 24 to 48 hrs by DCFH-DA probe based flow cytometric analysis; type: functional, cell-based
[20] = tested on: MCF7; assay: Induction of apoptosis in human MCF7 cells assessed as decrease in Bcl-2 protein expression level at IC50 measured after 48 hrs by flow cytometric analysis; type: functional, cell-based
[21] = tested on: MCF7; assay: Cell cycle arrest in human MCF7 cells assessed as accumulation at G2/M phase at 25 uM after 24 hrs by propidium iodide staining based flow cytometry (reference value: 27.04%); type: functional
[22] = tested on: MCF7; assay: Cell cycle arrest in human MCF7 cells assessed as accumulation at sub-G1 phase at 25 uM after 48 hrs by propidium iodide staining based flow cytometry (reference value: 0.41%); type: functional
[23] = tested on: MCF7; assay: Effect on Bcl-2 protein expression level in human MCF7 cells at IC50 measured after 24 hrs by flow cytometric analysis; type: functional, cell-based
Summary of the method: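 Bax and Bcl-2 expression in MCF-7 cells quantified by FACS after 24 and 48 h at a single equipotent (IC₅₀) concentration; Bax/Bcl-2 ratio expressed as fold of untreated control.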

[24] = tested on: MCF7; assay: Induction of apoptosis in human MCF7 cells assessed as early apoptotic cells at 25 uM after 48 hrs by Annexin V-FITC/PI staining based flow cytometry (reference value: 0.98%); type: functional
[25] = tested on: MCF7; assay: Cell cycle arrest in human MCF7 cells assessed as accumulation at S phase at 25 uM after 24 hrs by propidium iodide staining based flow cytometry (reference value: 28.27%); type: functional
[26] = tested on: MCF7; assay: Cell cycle arrest in human MCF7 cells assessed as accumulation at S phase at 25 uM after 48 hrs by propidium iodide staining based flow cytometry (reference value: 23.07%); type: functional
[27] = tested on: NTERA-2-cl-D1; assay: Induction of cell detachment in human NT2/D1 cells assessed as floating cells at 1 uM after 48 hrs by trypan blue exclusion assay relative to total cell number; type: functional
[28] = tested on: MCF7; assay: Induction of apoptosis in human MCF7 cells assessed as increase in p53 protein expression level at IC50 measured after 24 to 48 hrs by flow cytometric analysis; type: functional, cell-based
[29] = tested on: MCF7; assay: Cell cycle arrest in human MCF7 cells assessed as accumulation at G0/G1 phase at 25 uM after 24 hrs by propidium iodide staining based flow cytometry (reference value: 44.23%); type: functional
[30] = tested on: MCF7; assay: Induction of mitochondrial membrane potential loss in human MCF7 cells at IC50 measured after 48 hrs by Rh123 dye-based flow cytometric analysis; type: functional; summary of the method: as §1
[31] = tested on: Mus musculus; assay: Acute toxicity in athymic nude mouse at 100 to 400 mg/kg ip administered as single dose measured after 14 days; type: organism-based; settings: in vivo, 336 h; summary of the method: as §2
[32] = tested on: MCF7; assay: Decrease in ROS production in human MCF7 cells at 25 uM measured after 24 hrs by DCFH-DA probe based flow cytometric analysis; type: functional; design: scale not given: the % may be the effect or the level left
Summary of the method: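 MCF-7 cells exposed 24 h at 25 µM. Intracellular ROS measured by flow cytometry with DCFH-DA and compared to untreated control cells.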

With `CCCOC(=O)Nc1nc2ccc(SCCC)cc2s1` the Activity [1] was 50%, the Activity [2] was 3.53% and the Activity [3] was 4.33%. The Activity [4] was “inactive”, the Activity [5] was “Tde” and the Activity [6] was 2.61%. It also gave an Activity [7] of 50.8%, an Activity [8] of 15.25% and an Activity [9] of 42%. For the same molecule, the Activity [10] was “Active”, the Activity [11] was 18.82% and the Activity [12] was 41.72%. For the same molecule, the Activity [13] was “Non-Toxic”, the Activity [14] was 21% and the Activity [15] was 24.58%. For the same molecule, the Activity [16] was “Active”, the Activity [17] was 7.53% and the “inhibition (INH)” value [18] was 45%. The Activity [19] was “Active”, the Activity [20] was “Active” and the Activity [21] was 40.66%. For the same molecule, the Activity [22] was 50.4%, the Activity [23] was “inactive” and the Activity [24] was 61.06%. It also gave an Activity [25] of 19.3%, an Activity [26] of 15.9% and an Activity [27] of 69%. For the same molecule, the Activity [28] was “Active”, the Activity [29] was 15.62% and the Activity [30] was >80%.

`CCCCSc1ccc2nc(NC(=O)OCCC)sc2c1` gave an Activity [1] of 50%, an Activity [9] of 79% and an Activity [12] of 67.75%. The “inhibition (INH)” value [18] was 25%, the Activity [31] was “Non-Toxic” and the Activity [27] was 91%.

`CCCOC(=O)Nc1nc2ccc(OCC)cc2s1` showed an Activity [32] of 15%.
